According to ChEMBL document CHEMBL1130878 (Bioorg Med Chem Lett, 1998):
pIC50: −log10 of the molar value.

Experiments:
[1] = molecular target: T1, Endothelin receptor type B (Sus scrofa, UniProt P35463); test: In vitro ability to inhibit specific [125I]ET1 binding to porcine kidney (inner medulla) membranes Endothelin B receptor
T1 sequence (P35463 whole entry): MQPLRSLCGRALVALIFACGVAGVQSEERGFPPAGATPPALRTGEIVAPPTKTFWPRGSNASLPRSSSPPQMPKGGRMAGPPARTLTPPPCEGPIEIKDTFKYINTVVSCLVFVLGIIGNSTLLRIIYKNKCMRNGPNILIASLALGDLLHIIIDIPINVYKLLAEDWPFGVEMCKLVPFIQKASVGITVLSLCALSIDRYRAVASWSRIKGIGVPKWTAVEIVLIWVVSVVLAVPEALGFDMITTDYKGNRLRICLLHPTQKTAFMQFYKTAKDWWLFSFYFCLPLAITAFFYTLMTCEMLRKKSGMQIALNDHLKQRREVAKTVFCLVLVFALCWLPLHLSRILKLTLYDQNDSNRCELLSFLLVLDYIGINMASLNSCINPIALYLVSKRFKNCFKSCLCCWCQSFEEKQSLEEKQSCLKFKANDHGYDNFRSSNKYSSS

Endothelin-1 receptor = molecular target: T2, Endothelin-1 receptor (Rattus norvegicus, UniProt P26684); test: In vitro ability to inhibit specific [125I]ET1 binding to rat aorta membranes Endothelin A receptor; assay type: tissue-based
T2 sequence (P26684 whole entry): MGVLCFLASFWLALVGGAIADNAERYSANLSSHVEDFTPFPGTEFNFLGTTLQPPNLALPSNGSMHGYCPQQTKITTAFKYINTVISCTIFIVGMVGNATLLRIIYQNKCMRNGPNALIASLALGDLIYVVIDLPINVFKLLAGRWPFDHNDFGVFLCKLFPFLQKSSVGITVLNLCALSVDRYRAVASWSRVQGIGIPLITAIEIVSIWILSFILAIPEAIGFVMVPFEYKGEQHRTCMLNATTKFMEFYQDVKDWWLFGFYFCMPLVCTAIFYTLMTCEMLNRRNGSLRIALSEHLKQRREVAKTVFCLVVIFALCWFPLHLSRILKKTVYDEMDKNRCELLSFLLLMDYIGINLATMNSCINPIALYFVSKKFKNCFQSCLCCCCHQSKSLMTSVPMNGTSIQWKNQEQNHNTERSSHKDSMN

[2] = Compound was evaluated for maximum time to reach Cmax after treatment with oral dose of 2 mgkg to female wistar rats; assay type: ADME, organism-based; design: dose 2 mgkg, route oral; details: rat, in vivo, 2 mg/kg
Method in brief: (§1)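 Male and female Wistar rats, n = 3 per group, received a single dose of either 1 mg/kg iv or 2 mg/kg orally. Plasma levels were followed after dosing. Half-life was taken over the interval 1-8 h post administration. Oral bioavailability was derived against the iv data.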

[3] = Compound was evaluated for clearance after treatment with iv dose of 1 mgkg to female cynomolgus monkey; assay type: ADME, organism-based; design: dose 1 mgkg, route intravenous; details: cercopithecidae, in vivo, 1 mg/kg
Method in brief: (§2)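 A female cynomolgus monkey (n = 1) received a single dose of either 1 mg/kg iv or 2 mg/kg orally. Plasma concentration-time data gave Cmax, tmax, AUC, clearance and Vss. Half-life was calculated over 1-8 h post administration.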

Rattus norvegicus [4] = test: Effect of compound on heart rate activity of spontaneously hypertensive rats after single oral administration of 0.3 mg/Kg dose; assay type: functional
Method in brief: (§3)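 Conscious spontaneously hypertensive rats were given a single oral dose at 12:00, with 5% arabic gum as the control vehicle. Heart rate and motor activity were monitored by telemetry. Change from a 3 h predrug period (9:00-12:00) was expressed as AUC0-12h (12:00-24:00). n = 6-13 per group, mean ± SEM, ANOVA with Dunnett's test vs control.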

Rattus norvegicus [5] = test: ET-1 induced increase in mean arterial pressure following 1 mg/kg oral administration of compound; assay type: functional, Artery
[6] = Compound was evaluated for volume of distribution (steady state) after treatment with iv dose of 1 mgkg to female cynomolgus monkey; assay type: ADME, organism-based; design: dose 1 mgkg, route intravenous; details: cercopithecidae, in vivo, 1 mg/kg, read-out: Vss; method in brief: as §2
Oryctolagus cuniculus = species on record: Oryctolagus cuniculus; test: Compound was evaluated for the functional assay performed by obtaining sarafotoxin 6c concentration-response curves [pA2(ETB)] in isolated rabbit jugularis vein
[7] = Compound was evaluated for half life after treatment with iv dose of 1 mgkg to female wistar rats; assay type: ADME, organism-based; design: dose 1 mgkg, route intravenous; details: rat, in vivo, 1 mg/kg; method in brief: as §1
Rattus norvegicus [8] = test: Compound was evaluated for AUC after treatment with oral dose of 2 mgkg to male wistar rats; assay type: ADME, organism-based; design: dose 2 mgkg, route oral; details: in vivo, 2 mg/kg; method in brief: as §1
Rattus norvegicus [9] = test: Compound was evaluated for AUC after treatment with iv dose of 1 mgkg to female wistar rats; assay type: ADME, organism-based; design: dose 1 mgkg, route intravenous; details: in vivo, 1 mg/kg; method in brief: as §1
[10] = Compound was evaluated for half-life after treatment with iv dose of 1 mgkg to female cynomolgus monkey; assay type: ADME, organism-based; design: dose 1 mgkg, route intravenous; details: cercopithecidae, in vivo, 1 mg/kg; method in brief: as §2
[11] = Compound was evaluated for maximum concentration after treatment with oral dose of 2 mgkg to male wistar rats; assay type: ADME, organism-based; design: dose 2 mgkg, route oral; details: rat, in vivo, 2 mg/kg; method in brief: as §1
[12] = Compound was evaluated for clearance after treatment with iv dose of 1 mgkg to female wistar rats; assay type: ADME, organism-based; design: dose 1 mgkg, route intravenous; details: rat, in vivo, 1 mg/kg; method in brief: as §1
[13] = Compound was evaluated for AUC after treatment with iv dose of 1 mgkg to female cynomolgus monkey; assay type: ADME, organism-based; design: dose 1 mgkg, route intravenous; details: cercopithecidae, in vivo, 1 mg/kg; method in brief: as §2
[14] = Compound was evaluated for maximum concentration after treatment with oral dose of 2 mgkg to female wistar rats; assay type: ADME, organism-based; design: dose 2 mgkg, route oral; details: rat, in vivo, 2 mg/kg; method in brief: as §1
Rattus norvegicus [15] = test: Effect of compound on motor activity of spontaneously hypertensive rats after single oral administration of 0.3 mg/Kg dose; assay type: functional; method in brief: as §3
[16] = Compound was evaluated for AUC after treatment with oral dose of 2 mgkg to female cynomolgus monkey; assay type: ADME; details: cercopithecidae, in vivo; method in brief: as §2
Rattus norvegicus [17] = test: ET-1 induced increase in mean arterial pressure following 3 mg/kg oral administration of compound; assay type: functional, Artery
Rattus norvegicus [18] = test: Effect of compound on heart rate activity of spontaneously hypertensive rats after single oral administration of 3 mg/Kg dose; assay type: functional; method in brief: as §3
[19] = Compound was evaluated for maximum time to reach Cmax after treatment with oral dose of 2 mgkg to male wistar rats; assay type: ADME, organism-based; design: dose 2 mgkg, route oral; details: rat, in vivo, 2 mg/kg; method in brief: as §1
Rattus norvegicus [20] = species on record: Rattus norvegicus; test: Compound was evaluated for the functional assay performed by obtaining ET-1 concentration-response curves [pA2(ETA)] in isolated rat aortic rings; details: Aorta, read-out: pA2 (converted)
Method in brief: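 Functional ETA assay: ET-1 concentration-response curves in isolated rat aortic rings with the endothelium removed. Antagonism is expressed as pA2.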

Rattus norvegicus [21] = test: Effect of compound on heart rate activity of spontaneously hypertensive rats after single oral administration of 10 mg/Kg dose; assay type: functional; method in brief: as §3
Rattus norvegicus [22] = test: Effect of compound on heart rate activity of spontaneously hypertensive rats after single oral administration of 30 mg/Kg dose; assay type: functional; method in brief: as §3
Rattus norvegicus [23] = test: Effect of compound on motor activity of spontaneously hypertensive rats after single oral administration of 10 mg/Kg dose; assay type: functional; method in brief: as §3
[24] = Compound was evaluated for maximum concentration after treatment with oral dose of 2 mgkg to female cynomolgus monkey; assay type: ADME, organism-based; design: dose 2 mgkg, route oral; details: cercopithecidae, in vivo, 2 mg/kg; method in brief: as §2
Rattus norvegicus [25] = test: Effect of compound on motor activity of spontaneously hypertensive rats after single oral administration of 3 mg/Kg dose; assay type: functional; method in brief: as §3
Rattus norvegicus [26] = test: Effect of compound on motor activity of spontaneously hypertensive rats after single oral administration of 0.1 mg/Kg dose; assay type: functional; method in brief: as §3
Rattus norvegicus [27] = test: Effect of compound on motor activity of spontaneously hypertensive rats after single oral administration of 30 mg/Kg dose; assay type: functional; method in brief: as §3
Rattus norvegicus [28] = test: ET-1 induced increase in mean arterial pressure following 0.1 mg/kg oral administration of compound; assay type: functional, Artery
[29] = Compound was evaluated for half life after treatment with iv dose of 1 mgkg to male wistar rats; assay type: ADME, organism-based; design: dose 1 mgkg, route intravenous; details: rat, in vivo, 1 mg/kg; method in brief: as §1
[30] = Compound was evaluated for maximum time to reach Cmax after treatment with oral dose of 2 mgkg to female cynomolgus monkey; assay type: ADME, organism-based; design: dose 2 mgkg, route oral; details: cercopithecidae, in vivo, 2 mg/kg; method in brief: as §2
[31] = Compound was evaluated for volume of distribution (steady state) after treatment with iv dose of 1 mgkg to male wistar rats; assay type: ADME, organism-based; design: dose 1 mgkg, route intravenous; details: rat, in vivo, 1 mg/kg, read-out: Vss; method in brief: as §1
[32] = Compound was evaluated for volume of distribution (steady state) after treatment with iv dose of 1 mgkg to female wistar rats; assay type: ADME, organism-based; design: dose 1 mgkg, route intravenous; details: rat, in vivo, 1 mg/kg, read-out: Vss; method in brief: as §1
Rattus norvegicus [33] = test: Effect of compound on motor activity of spontaneously hypertensive rats after single oral administration of 1 mg/Kg dose; assay type: functional; method in brief: as §3
[34] = Compound was evaluated for clearance after treatment with iv dose of 1 mgkg to male wistar rats; assay type: ADME, organism-based; design: dose 1 mgkg, route intravenous; details: rat, in vivo, 1 mg/kg; method in brief: as §1
Rattus norvegicus [35] = test: Compound was evaluated for AUC after treatment with iv dose of 1 mgkg to male wistar rats; assay type: ADME, organism-based; design: dose 1 mgkg, route intravenous; details: in vivo, 1 mg/kg; method in brief: as §1
Rattus norvegicus [36] = test: Compound was evaluated for AUC after treatment with oral dose of 2 mgkg to female wistar rats; assay type: ADME, organism-based; design: dose 2 mgkg, route oral; details: in vivo, 2 mg/kg; method in brief: as §1
Rattus norvegicus [37] = test: Effect of compound on motor activity of spontaneously hypertensive rats after single oral administration of 0.03 mg/Kg dose; assay type: functional; method in brief: as §3
Rattus norvegicus [38] = test: ET-1 induced increase in mean arterial pressure following 0.3 mg/kg oral administration of compound; assay type: functional, Artery
Rattus norvegicus [39] = test: Effect of compound on heart rate activity of spontaneously hypertensive rats after single oral administration of 1 mg/Kg dose; assay type: functional; method in brief: as §3
Rattus norvegicus [40] = test: Effect of compound on heart rate activity of spontaneously hypertensive rats after single oral administration of 0.1 mg/Kg dose; assay type: functional; method in brief: as §3
Rattus norvegicus [41] = test: Effect of compound on heart rate activity of spontaneously hypertensive rats after single oral administration of 0.03 mg/Kg dose; assay type: functional; method in brief: as §3

With `COc1ccc(C(=O)/C(Cc2cc(OC)c(OC)c(OC)c2)=C(\C(=O)O)c2ccc3nsnc3c2)cc1Cl` as the compound, how does the pIC50 [1] read?
The pIC50 was 6.74.

What about the pIC50 (Endothelin-1 receptor) of the same compound?
The pIC50 was 9.00.

What does the source list for `COc1cc(C/C(C(=O)c2ccc(OC(F)F)cc2)=C(/C(=O)O)c2ccc3nsnc3c2)cc(OC)c1OC`?
pIC50 [1]: 5.72; pIC50 (Endothelin-1 receptor): 6.80

Which results are given for `COc1ccc(C(=O)/C(Cc2cc(OC)c(OC)c(OC)c2)=C(\C(=O)[O-])c2ccc3nsnc3c2)cc1F.[Na+]`?
Tmax [2]: 30 min; clearance [3]: 5 mL/min/kg; AUC0-12h ΔHR (Rattus norvegicus [4]): -413 min-1·h; Mean arterial blood pressure (Rattus norvegicus [5]): 11 mmHg; pIC50 [1]: 6.80; Vd [6]: 0.1 L/kg; Kb (Oryctolagus cuniculus): 1000 nM; half-life [7]: 102 min; AUC (Rattus norvegicus [8]): 1630 ng·h/mL; AUC (Rattus norvegicus [9]): 15400 ng·h/mL; half-life [10]: 60 min; Cmax [11]: 1010 ng/mL; clearance [12]: 1.67 mL/min/kg; AUC [13]: 3300 ng·h/mL; Cmax [14]: 3160 ng/mL; AUC0-12h ΔMA (Rattus norvegicus [15]): -93 units·h; AUC [16]: 4260 ng·h/mL; Mean arterial blood pressure (Rattus norvegicus [17]): 7 mmHg; AUC0-12h ΔHR (Rattus norvegicus [18]): -356 min-1·h; Tmax [19]: 30 min; Kb (Rattus norvegicus [20]): 0.316 nM; AUC0-12h ΔHR (Rattus norvegicus [21]): -349 min-1·h; AUC0-12h ΔHR (Rattus norvegicus [22]): -260 min-1·h; AUC0-12h ΔMA (Rattus norvegicus [23]): -131 units·h; Cmax [24]: 3830 ng/mL; AUC0-12h ΔMA (Rattus norvegicus [25]): -102 units·h; AUC0-12h ΔMA (Rattus norvegicus [26]): -72 units·h; AUC0-12h ΔMA (Rattus norvegicus [27]): -99 units·h; Mean arterial blood pressure (Rattus norvegicus [28]): 32 mmHg; pIC50 (Endothelin-1 receptor): 10.49; half-life [29]: 96 min; Tmax [30]: 30 min; Vd [31]: 0.5 L/kg; Vd [32]: 0.2 L/kg; AUC0-12h ΔMA (Rattus norvegicus [33]): -131 units·h; clearance [34]: 6.67 mL/min/kg; AUC (Rattus norvegicus [35]): 2500 ng·h/mL; AUC (Rattus norvegicus [36]): 21300 ng·h/mL; AUC0-12h ΔMA (Rattus norvegicus [37]): -97 units·h; Mean arterial blood pressure (Rattus norvegicus [38]): 24 mmHg; AUC0-12h ΔHR (Rattus norvegicus [39]): -344 min-1·h; AUC0-12h ΔHR (Rattus norvegicus [40]): -341 min-1·h; AUC0-12h ΔHR (Rattus norvegicus [41]): -384 min-1·h

With `COc1ccc(C(=O)/C(Cc2ccc3c(c2)CCO3)=C(\C(=O)O)c2ccc3nsnc3c2)cc1` as the compound, how does the pIC50 [1] read?
Its pIC50 is 5.85.

And the pIC50 (Endothelin-1 receptor)?
The pIC50 was 8.47.
